KCNQ1 act: potentiators or activators of KCNQ1 channel, primary screen, cell-based, thallium flux, high-throughput; CHO-K1 KCNQ1, thallium flux FluxOR fluorescence; active compounds read high; AID 2648, 2010; Potassium voltage-gated channel subfamily KQT member 1 (Homo sapiens), P51787; B-score at 10 µM; 310,000 compounds, 0.35% hits;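 active means fluorescence ratio B-score, a plate-corrected score, at least three library SD, with initial intensity B-score within 5 SD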
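assay system = KCNQ1-transfected CHO-K1 cells | medium = assay buffer with matched DMSO | probe or stimulus = depolarizing K+/Tl+ stimulus, K2SO4 and Tl2SO4 each 12.5 mM in 5x stock | dosing = single dose | incubation = dye 90 min, compound 20 min, room temperature | detection = kinetic FluxOR fluorescence, 10 s baseline plus 110 s post-stimulus | evaluation = ratio B score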
KCNK9 inh: KCNK9 potassium channel inhibitors, primary screen, HEK293 cells, thallium flux. Potassium channel subfamily K member 9 (Homo sapiens), Q9NPC2. 310,000 compounds, 1.2% hits. FluxOR thallium flux fluorescence; active compounds read low. B-score at 10 µM;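 active means ratio B-score over 3 SD below the library mean, with starting fluorescence within 5 SD of its mean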;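 further: negative B-score means less thallium flux so channel inhibition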
PHOSPHO1 inh: PubChem AID 1565. inhibition, % at 13.3 µM. 290,000 compounds, 1.1% hits. Phosphoethanolamine/phosphocholine phosphatase (Homo sapiens), Q8TCT1. recombinant PHOSPHO1, absorbance phosphatase assay; in the data active means inhibition above about 60%
Target sequence (Q8TCT1 whole entry, looked up): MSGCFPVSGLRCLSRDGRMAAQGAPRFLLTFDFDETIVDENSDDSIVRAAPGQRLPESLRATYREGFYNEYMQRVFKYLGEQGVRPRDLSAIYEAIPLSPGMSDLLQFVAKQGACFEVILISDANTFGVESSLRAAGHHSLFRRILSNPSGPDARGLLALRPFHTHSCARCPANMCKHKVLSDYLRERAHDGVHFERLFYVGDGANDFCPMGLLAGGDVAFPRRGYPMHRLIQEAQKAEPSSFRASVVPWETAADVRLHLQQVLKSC
KCNK3 block: human KCNK3 channel inhibitors, primary screen, CHO cells, FluxOR thallium flux, B-score | 340,000 compounds, 0.84% hits | B-score at 10 µM | AID 602410, 2012 | Potassium channel subfamily K member 3 (Homo sapiens), O14649 | FluxOR fluorescence; active compounds read low;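 active means B-score under library mean minus 4 SD, starting fluorescence ratio at most library mean plus 5 SD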;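 further: more negative B-score means stronger inhibition of thallium flux through KCNK3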
Target sequence (O14649 whole entry, looked up): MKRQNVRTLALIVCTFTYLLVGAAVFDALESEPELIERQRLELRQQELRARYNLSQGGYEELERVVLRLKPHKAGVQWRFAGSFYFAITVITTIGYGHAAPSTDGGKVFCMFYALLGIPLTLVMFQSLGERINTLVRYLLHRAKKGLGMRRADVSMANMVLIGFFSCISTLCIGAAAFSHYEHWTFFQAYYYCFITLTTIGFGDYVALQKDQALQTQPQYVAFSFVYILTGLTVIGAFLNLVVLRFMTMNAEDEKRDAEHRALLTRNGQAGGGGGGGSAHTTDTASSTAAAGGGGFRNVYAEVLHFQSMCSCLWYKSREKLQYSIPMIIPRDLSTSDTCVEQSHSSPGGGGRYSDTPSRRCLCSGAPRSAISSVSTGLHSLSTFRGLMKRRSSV
KCNQ1 block: inhibitors of human KCNQ1 channel, primary screen, cell-based, thallium flux, high-throughput; 310,000 compounds, 1.3% hits; B-score at 10 µM; AID 2642, 2010; Potassium voltage-gated channel subfamily KQT member 1 (Homo sapiens), P51787; CHO-K1 KCNQ1, FluxOR thallium flux fluorescence; active compounds read high;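 active means compounds whose thallium flux B-score, printed positive for inhibition, exceeds three library SD while starting fluorescence stays within three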;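 further: channel opened by potassium depolarization with thallium stimulus after 20 min compound exposure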
hERG protect: hERG rescue from dofetilide block, primary screen, cell-based, CHO-hERG, FluxOR thallium flux, dofetilide IC70. dofetilide IC70 present. 310,000 compounds, 0.51% hits. Voltage-gated inwardly rectifying potassium channel KCNH2 (Homo sapiens), Q12809. activation (rescue from dofetilide block), less the hit threshold, % at 10 µM;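 active means activation above the mean of controls blocked by dofetilide plus 5 SD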;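 further: thallium influx through hERG after potassium depolarization seen as dye fluorescence rise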
Each line names hits and unclear results; the compound was inactive in the other large screens. The list is not random: actives were taken first. Their share in the collection is about 4%.

Cc1cc(-c2nsc(=O)o2)c(S(C)(=O)=O)s1	PHOSPHO1 inh 69
CCCCc1c(C)[nH]c(C(=O)OCC)c1C	hERG protect 5.3
CCCn1c(=O)c2ccccc2n2c(SCC(=O)c3cc(C)n(CC4CCCO4)c3C)nnc12 (centres undefined)	PHOSPHO1 inh 66.2 (no result: KCNQ1 act, KCNK9 inh, KCNK3 block, KCNQ1 block, hERG protect)
Cc1c(NC(=O)C(C)OC(=O)c2cccnc2Cl)c(=O)n(-c2ccccc2)n1C (centres undefined)	none (no result: KCNQ1 act, KCNK9 inh, PHOSPHO1 inh, KCNQ1 block, hERG protect)
CCOC(=O)[C@@H]1[C@H]2COc3ccc(Br)cc3[C@@H]2N2C(=O)N(c3ccc(Cl)cc3)C(=O)[C@@]12C	none (no result: KCNQ1 act, KCNK9 inh, PHOSPHO1 inh, KCNQ1 block, hERG protect)
CSc1ccc(/C=N/n2c(Cc3ccc(Br)cc3)n[nH]c2=S)cc1	hERG protect 155
Cc1ccc(C)c(-n2c(-c3csc(C)c3)n[nH]c2=S)c1	PHOSPHO1 inh 96.9
O=C(CSc1nc2ccccc2n1CCc1ccccc1)NC1CCS(=O)(=O)C1 (centres undefined)	PHOSPHO1 inh 97
O=C(c1ccccc1)c1ccc2nc(-c3ccco3)c(-c3ccco3)nc2c1	KCNQ1 block 9
CC1CCCCC1NC(=O)COc1ccccc1C#N (centres undefined)	none (no result: KCNQ1 act, KCNK9 inh, PHOSPHO1 inh, KCNQ1 block, hERG protect)
CCOC(=O)n1c(=O)n(Cc2ccc(Cl)c(Cl)c2)c2ccccc21	KCNK9 inh -7.37
Oc1ccccc1/C=C/c1noc(-c2ccccc2O)n1	none
CCSc1nc(=O)n(-c2ccccc2)c(C)c1C(C)=O	none
O=C(CSc1nnc(CNC(=O)c2ccco2)o1)Nc1ccc(Cl)cc1	none
O=C(Nc1ccn(Cc2ccccc2)n1)c1ccc2c(c1)OCO2	PHOSPHO1 inh 61
CN(CC(=O)N1CCN(C2CCCCC2)CC1)S(=O)(=O)c1cccc2nsnc12	none
CCCCNC1=CC(=O)C(=O)c2ccccc21	PHOSPHO1 inh 60.2
Cc1ccccc1-n1c(=O)/c(=C\c2ccco2)s/c1=C(/C#N)C(=O)Nc1ccccc1	PHOSPHO1 inh 83
Cc1nc(N2CCC(C)CC2)c2c(C)c(C(=O)Nc3ccccc3C(F)(F)F)sc2n1	KCNK9 inh -7.4
O=C(CSc1nc2ccccc2[nH]1)N1c2ccccc2Sc2ccccc21	none
CC1(C)CC(c2nc(-c3ccc([N+](=O)[O-])cc3)cs2)CCO1 (centres undefined)	KCNQ1 block 7
COc1cccc(CN(C)CC(=O)Nc2ccccc2N2CCOCC2)c1OC	hERG protect 5.1
CCOc1cc(NC(=O)c2ccccn2)c(OCC)cc1NC(=O)c1ccc(C)cc1	none
COc1ccccc1NC(=O)CC(=O)CSc1nnc(-c2ccc(C)cc2)n1C	PHOSPHO1 inh 88
O=C(COC(=O)c1c(Cl)ccc(Cl)c1Cl)NC(=O)NCc1ccccc1	none
CCc1ccc(OCC(=O)NC(=S)Nc2ccc(C(C)=O)cc2)c(Br)c1	hERG protect 4.9
Cc1ccc(-c2cc(-c3ccc(F)cc3)c(C#N)c(N)n2)o1	none
CC(C)c1cccc(C(C)C)c1NC(=O)COC(=O)[C@H](C)NC(N)=O	hERG protect 11.0
CCNC(=O)CCS(=O)(=O)c1ccc2ccccc2c1	none
O=C1CC(NCc2cccs2)C(=O)N1c1ccc(Cl)cc1 (centres undefined)	none
Cc1ccc(C)c(-n2c(-c3ccc4c(c3)OCO4)n[nH]c2=S)c1	PHOSPHO1 inh 96.2
COc1cc(/C=N/Nc2nc(N3CCCC3)nc(N3CCCC3)n2)ccc1OCc1ccccc1F	hERG protect 11
N#Cc1cc2c(nc1SCc1nc3ccccc3[nH]1)CCC2	PHOSPHO1 inh 74 (no result: KCNK3 block)
Cc1ccc(S(=O)(=O)/N=C2/C=C(Sc3ncn[nH]3)C(=O)c3ccccc32)cc1	PHOSPHO1 inh 73 (no result: KCNQ1 act, KCNK9 inh, KCNQ1 block, hERG protect)
CSCCC(NC(=O)c1cc(C)oc1C)C(=O)O (centres undefined)	PHOSPHO1 inh 90
CCOC(=O)c1c(NC(=S)NC)sc2c1CC(C)(C)SC2	KCNQ1 act 71, hERG protect 44
N#Cc1ccc(-c2nnnn2-c2ccc3c(c2)OCO3)cc1	hERG protect 4.8
Nc1c(C(=O)NC2CC2)sc2nc3c(c(-c4ccco4)c12)CC/C3=C/c1ccco1	PHOSPHO1 inh 81 (no result: KCNQ1 act, KCNK9 inh, KCNQ1 block, hERG protect)
C/C(=N\Nc1nc2ccccc2[nH]1)c1ccc(Cl)s1	KCNQ1 act 11
COc1cccc(OC)c1C(=O)Nc1nc(COc2ccccc2)cs1	none
O=C1CCN(Cc2ccc([N+](=O)[O-])cc2)CCN1CCO	none
CCN(CC)c1ccc(/C=N/NC(=O)c2nnn(-c3nonc3N)c2C(C)C)c(O)c1	KCNQ1 block 7
CCOC(=O)c1c(N2C(=O)C3C4C=CC(O4)C3C2=O)sc2c1CCCC2 (centres undefined)	none
O=[N+]([O-])c1cc(Cl)ccc1N1CCCCC1	none
COc1ccc(Nc2nnc(SCc3cc([N+](=O)[O-])cc4c3OCOC4)s2)cc1	PHOSPHO1 inh 78
CC(C)CC1NC(=O)N(CC(=O)NC2CCCc3ccccc32)C1=O (centres undefined)	none
CCOCCCNc1nc2c(C)cccn2c(=O)c1/C=C1\SC(=S)N(C(C)CC)C1=O (centres undefined)	KCNQ1 block 7
COc1ccccc1C(=O)N/C(=C/c1ccc(Br)cc1)C(=O)NCCCn1ccnc1	none
C=CCNC(=O)/C(C#N)=C/c1c(N2CCN(c3ccccc3)CC2)nc2c(C)cccn2c1=O	none
COc1ccc(CSCC(=O)NCCC(C)C)cc1	none
O=C(CSc1nnc2c3ccccc3c3ccccc3c2n1)Nc1ccccc1F	PHOSPHO1 inh 94
O=C(N/N=C/c1cccnc1)c1ccccc1OCc1cccc(Br)c1	none
O=C(N/N=C/c1ccc(OC2CSC2)cc1)c1ccccc1	none
COc1cccc(-n2c(CNC(=O)OC(C)(C)C)n[nH]c2=S)c1	PHOSPHO1 inh 84
O=C(c1ccc(-c2ccc(Cl)cc2)o1)N1CCN(c2ccc([N+](=O)[O-])cc2Cl)CC1	KCNQ1 block 7
CN1CCN(C(CNC(=O)Nc2ccc(Cl)cc2)c2ccc(F)cc2)CC1 (centres undefined)	KCNQ1 block 6
Cc1ccc(NC(=S)NCCSc2ccc(Cl)cc2)c(C)c1	none
CSc1cccc(CN(C)C(=O)C2CCC(=O)N(CCCN3CCCC3=O)C2)c1 (centres undefined)	none
COc1cc(/C=C2/SC(=S)NC2=O)ccc1OS(=O)(=O)c1ccc(C)cc1	KCNQ1 act 48

Assay outcomes from PubChem.
